Test results as given in ChEMBL document CHEMBL5724801, “EUbOPEN Chemogenomics Library - Multiplex” (2024).
“And” between values parts separate entries of the source, which are not always exact repeats. Equal entries are not always repeated.

Test system: HEK-293T
Assay: Multiplex assay against HEK293T
Format: toxicity, cell-based
Conditions: human
Procedure, shortened: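 Phenotypes for tubulin, mitochondrial mass and membrane permeability are expressed as per cents of healthy-nucleus cells. Cells were stained live at seeding with Hoechst33342, BioTracker Green Microtubule Cytoskeleton Dye, MitoTracker Red and Annexin V Alexa Fluor 680, then imaged after compound addition on a CQ1 microscope at 37°C and 5% CO2. Machine-learning gating in CellPathfinder separated Hoechst high-intensity objects from normal cells, divided normal cells by nuclear state (healthy, pyknosed, fragmented) and divided pyknosed cells into mitotic or apoptotic.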

[1] = 12 h, 1 µM, compound concentration 1 uM
[2] = 12 h, 10 µM, compound concentration 10 uM
[3] = 24 h, 1 µM, compound concentration 1 uM
[4] = 24 h, 10 µM, compound concentration 10 uM
[5] = 48 h, 1 µM, compound concentration 1 uM
[6] = 48 h, 10 µM, compound concentration 10 uM

## FC(F)(F)c1ccccc1-c1cc(C(F)(F)F)c2[nH]c(C3=NOC4(CCCCC4)C3)nc2c1
[1]
  Population Apoptotic (%): 5.48% and 14.05%
  Population Fragmented Nuclei (%): 1.23% and 6.04%
  Population Hoechst High Intensity Objects (%): 0%
  Population Membrane Permeable-Phenotype (%): 0%
  Population Mitochondria Different-Phenotype (%): 43.68% and 36.84%
  Population Mitotic Cells (%): 94.52% and 85.95%
  Population Normal (%): 100%
  Population Pyknosed Nuclei (%): 45.06% and 81.21%
  Total Cell Count: 324 and 149
[2]
  Population Apoptotic (%): 11.51% and 25.77%
  Population Fragmented Nuclei (%): 0.39% and 4.42%
  Population Hoechst High Intensity Objects (%): 0.78% and 0%
  Population Membrane Permeable-Phenotype (%): 0%
  Population Mitochondria Different-Phenotype (%): 32.17% and 18.18%
  Population Mitotic Cells (%): 88.49% and 74.23%
  Population Normal (%): 99.22% and 100%
  Population Pyknosed Nuclei (%): 54.51% and 85.84%
  Population Tubulin-Different-Phenotype (%): 40.87% and 45.45%
  Total Cell Count: 257 and 113
[3]
  Population Apoptotic (%): 10.89% and 15.53%
  Population Fragmented Nuclei (%): 1.48% and 2.1%
  Population Hoechst High Intensity Objects (%): 0%
  Population Membrane Permeable-Phenotype (%): 0.93% and 5.41%
  Population Mitochondria Different-Phenotype (%): 18.75% and 24.32%
  Population Mitotic Cells (%): 89.11% and 84.47%
  Population Normal (%): 100%
  Population Tubulin-Different-Phenotype (%): 18.29% and 21.62%
[4]
  Population Apoptotic (%): 37.98% and 40%
  Population Fragmented Nuclei (%): 1.06% and 5.51%
  Population Hoechst High Intensity Objects (%): 0.7% and 0%
  Population Membrane Permeable-Phenotype (%): 0.66% and 0%
  Population Mitochondria Different-Phenotype (%): 57.89% and 50%
  Population Mitotic Cells (%): 62.02% and 60%
  Population Normal (%): 99.3% and 100%
  Population Pyknosed Nuclei (%): 45.42% and 86.61%
  Population Tubulin-Different-Phenotype (%): 72.37% and 30%
  Total Cell Count: 286 and 127
[5]
  Population Fragmented Nuclei (%): 2% and 1.31%
  Population Healthy Nuclei (%): 85.85% and 52.94%
  Population Hoechst High Intensity Objects (%): 0%
  Population Membrane Permeable-Phenotype (%): 4.66% and 2.47%
  Population Mitochondria Different-Phenotype (%): 18.43% and 25.93%
  Population Mitotic Cells (%): 94.52% and 78.57%
  Population Normal (%): 100%
[6]
  Population Apoptotic (%): 29.75% and 35.21%
  Population Fragmented Nuclei (%): 1.37% and 5.17%
  Population Healthy Nuclei (%): 74.95% and 33.62%
  Population Hoechst High Intensity Objects (%): 0%
  Population Membrane Permeable-Phenotype (%): 3.92% and 2.56%
  Population Mitochondria Different-Phenotype (%): 79.11% and 61.54%
  Population Mitotic Cells (%): 70.25% and 64.79%
  Population Normal (%): 100%
  Population Pyknosed Nuclei (%): 23.68% and 61.21%

## CCOc1ccccc1C(=O)NCC1(N2CCN(CC)CC2)CCCCC1
[1]
  Population Apoptotic (%): 17.61% and 11.57%
  Population Fragmented Nuclei (%): 1.59% and 5.52%
  Population Hoechst High Intensity Objects (%): 0%
  Population Membrane Permeable-Phenotype (%): 0.66% and 6.25%
  Population Mitotic Cells (%): 82.39% and 88.43%
  Population Normal (%): 100%
  Population Pyknosed Nuclei (%): 50.48% and 83.45%
  Population Tubulin-Different-Phenotype (%): 10.6% and 18.75%
  Total Cell Count: 315 and 145
[2]
  Population Apoptotic (%): 15.84% and 21.31%
  Population Fragmented Nuclei (%): 1.84% and 5.41%
  Population Healthy Nuclei (%): 36.2% and 12.16%
  Population Hoechst High Intensity Objects (%): 0% and 0.67%
  Population Membrane Permeable-Phenotype (%): 0.85% and 0%
  Population Mitochondria Different-Phenotype (%): 25.42% and 50%
  Population Mitotic Cells (%): 84.16% and 78.69%
  Population Normal (%): 100% and 99.33%
  Population Pyknosed Nuclei (%): 61.96% and 82.43%
  Population Tubulin-Different-Phenotype (%): 38.14% and 77.78%
  Total Cell Count: 326 and 149
[3]
  Population Apoptotic (%): 13.73% and 14.84%
  Population Fragmented Nuclei (%): 1% and 7.69%
  Population Hoechst High Intensity Objects (%): 0.2% and 0.59%
  Population Membrane Permeable-Phenotype (%): 2.05% and 0%
  Population Mitochondria Different-Phenotype (%): 24.34% and 10.71%
  Population Mitotic Cells (%): 86.27% and 85.16%
  Population Normal (%): 99.8% and 99.41%
  Population Pyknosed Nuclei (%): 30.66% and 75.74%
  Population Tubulin-Different-Phenotype (%): 21.41% and 10.71%
  Total Cell Count: 500 and 170
[4]
  Population Apoptotic (%): 40.41% and 45.37%
  Population Fragmented Nuclei (%): 1.63% and 6.29%
  Population Hoechst High Intensity Objects (%): 0%
  Population Membrane Permeable-Phenotype (%): 1.45% and 0%
  Population Mitochondria Different-Phenotype (%): 39.49% and 42.31%
  Population Mitotic Cells (%): 59.59% and 54.63%
  Population Normal (%): 100%
  Population Pyknosed Nuclei (%): 34.03% and 75.52%
  Population Tubulin-Different-Phenotype (%): 64.13% and 73.08%
  Total Cell Count: 429 and 143
[5]
  Population Fragmented Nuclei (%): 1.56% and 2.66%
  Population Healthy Nuclei (%): 84.02% and 40.96%
  Population Hoechst High Intensity Objects (%): 0%
  Population Membrane Permeable-Phenotype (%): 5.34% and 1.3%
  Population Mitochondria Different-Phenotype (%): 24.83% and 45.45%
  Population Mitotic Cells (%): 94.59% and 81.13%
  Population Normal (%): 100%
[6]
  Population Apoptotic (%): 21.8% and 42.22%
  Population Fragmented Nuclei (%): 2.46% and 4.08%
  Population Healthy Nuclei (%): 79.37% and 50%
  Population Hoechst High Intensity Objects (%): 0.14% and 1.01%
  Population Membrane Permeable-Phenotype (%): 3.96% and 3.06%
  Population Mitochondria Different-Phenotype (%): 67.81% and 74.49%
  Population Mitotic Cells (%): 78.2% and 57.78%
  Population Normal (%): 99.86% and 98.99%
  Population Pyknosed Nuclei (%): 18.17% and 45.92%
